High-throughput results from PubChem.
An excerpt weighted towards active compounds, which were near 4.1% of everything screened.
MPTP block: mitochondrial permeability transition pore inhibitors, primary screen, biochemical, isolated mouse mitochondria, absorbance. inhibition, % at 10 µM. hit rate 1.4% among 360,000. Ca2+ swelling absorbance, 30 min. AID 602449, 2012;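 active = inhibition of 50% or more, scaled per plate between neutral and stimulator controls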;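 note: 0% = DMSO wells given calcium and 100% = 1 mM EGTA wells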
SMARCA2 activ: SMARCA2 (BRM) function activators, primary screen, cell-based, luminescence, high throughput. MG213 cells, MMTV-luciferase reporter, dexamethasone, overnight. activation, % at 9.1 µM. hit rate 1% among 370,000. AID 652017, 2013; in the data active = activation above about 7.8%;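 note: 0% = vehicle wells and 100% = reference activator wells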
MC4R antagonist: MC4R antagonists of cAMP signaling, primary screen, cell-based, TR-FRET, antagonist arm of biased-ligand search; Melanocortin receptor 4 (Homo sapiens), P32245; hit rate 0.48% among 360,000; inhibition, % at 6.5 µM; MC4R-expressing cells, MTII-stimulated cAMP, LANCE TR-FRET; AID 540295, 2011;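 active = inhibition above its plate's cutoff, the mean of tested wells on that plate plus 3 SD, cut at about 29% in these data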;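 note: 0% = Melanotan II alone and 100% = Melanotan II plus saturating MCL0020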
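material = U2OS cells stably expressing human melanocortin 4 receptor (MC4R) | also added = Melanotan II challenge | dosing = single nominal compound dose of 6.5 µM | detection = TR-FRET with Eu-cAMP and labeled anti-cAMP, 671 nm | replication = singlicate | timing = compound 30 min, challenge 1 h, detection 1 h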
ATG4B inh: ATG4B protease inhibitors, primary screen, biochemical, fluorescence, uHTS | Cysteine protease ATG4B (Homo sapiens), Q9Y4P1 | ATG4B cleavage of LC3-PLA2, NBD-HPC fluorescence, 1 h | inhibition, % at 8.33 µM | hit rate 0.51% among 340,000; in the data active = inhibition above about 40%
MC4R barr agon: MC4R agonists recruiting beta-arrestin, primary screen, cell-based, luminescence, agonist arm of biased-ligand search; U2OS MC4R beta-arrestin complementation; percent of melanotan II response, DMSO zero; Melanocortin receptor 4 (Homo sapiens), P32245; activation, % at 8.9 µM; hit rate 0.98% among 360,000;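 active = activation above a per-plate cutoff, the mean activation of sample wells on that plate plus 3 SD, cut at about 8% in these data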
MC4R barr ag: MC4R beta-arrestin agonists, retest, confirmation, cell-based, luminescence, U2OS | shares compounds with MC4R barr agon | U2OS MC4R beta-arrestin recruitment; scaled DMSO 0%, Melanotan II 100% | activation, % at 8.9 µM | hit rate 31% among 2,400 | AID 602192, 2012;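 active = mean activation across replicates above the hit cutoff set in the earlier primary screen, cut at about 8% in these data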
MOR-DOR barr ag: agonists of MOR-DOR heterodimerization, counter-screen for MC4R biased agonist project, cell-based, luminescence; hit rate 5.8% among 2,400; U2OS PathHunter beta-arrestin, beta-gal luminescence; percent of deltorphin B response, DMSO zero; activation, % at 9.2 µM; shares compounds with MC4R barr agon;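 active = mean activation across replicates exceeds the hit threshold derived in the earlier primary screen, cut at about 18% in these data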;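 note: 100% = deltorphin B at 0.9 µM final and 0% = DMSO alone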
Target sequence (P35372 whole entry, looked up): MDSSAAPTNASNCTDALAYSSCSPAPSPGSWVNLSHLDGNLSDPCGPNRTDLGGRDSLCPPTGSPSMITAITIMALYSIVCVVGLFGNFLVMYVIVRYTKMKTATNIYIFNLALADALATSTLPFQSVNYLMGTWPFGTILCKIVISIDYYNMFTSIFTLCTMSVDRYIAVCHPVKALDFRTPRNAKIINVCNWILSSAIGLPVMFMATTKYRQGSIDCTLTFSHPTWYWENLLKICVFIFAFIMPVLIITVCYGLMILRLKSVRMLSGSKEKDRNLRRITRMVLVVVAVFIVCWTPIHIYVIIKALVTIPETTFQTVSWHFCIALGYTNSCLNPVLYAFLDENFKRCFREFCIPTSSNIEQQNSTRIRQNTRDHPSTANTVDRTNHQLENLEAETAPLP
Target sequence (P41143 whole entry, looked up): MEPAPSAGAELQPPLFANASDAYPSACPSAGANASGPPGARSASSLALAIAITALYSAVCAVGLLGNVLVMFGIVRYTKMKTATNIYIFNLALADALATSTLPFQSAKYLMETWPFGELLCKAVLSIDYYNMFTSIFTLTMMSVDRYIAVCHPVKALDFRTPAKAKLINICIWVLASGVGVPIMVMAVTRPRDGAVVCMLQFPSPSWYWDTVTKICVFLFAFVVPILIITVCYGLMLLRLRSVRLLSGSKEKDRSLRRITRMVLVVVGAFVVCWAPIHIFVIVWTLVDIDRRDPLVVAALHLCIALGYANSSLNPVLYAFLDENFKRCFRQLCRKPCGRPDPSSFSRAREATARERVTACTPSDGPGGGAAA
* = called active by the depositor; . = not tested or not shown.

SMILES	MPTP block	SMARCA2 activ	MC4R antagonist	ATG4B inh	MC4R barr agon	MC4R barr ag	MOR-DOR barr ag
CCN1CCCC1CNC(=O)c1ccc2c(c1)NC(=O)/C(=C\c1ccc(C)cc1)S2 (centres undefined)	1	1	7	4	15*	13*	3
CN(Cc1ccccc1Cl)C(=O)CN1C(=O)C2(OCCCO2)c2ccccc21	.	-3	.	.	.	.	.
COc1ccc(NC(=S)N/N=C/c2cccn2Cc2ccc(F)cc2Cl)cc1	12	2	15	-6	1	.	.
COc1ccc(NC(=O)Nc2ccccc2)cc1S(=O)(=O)N1CCCCC1	-1	-4	2	-10	-1	.	.
Cc1ccc(NC(=O)C2C3/C=C\CCCCC32)cc1C (centres undefined)	1	3	-4	13	19*	2	6
CC(C)(CO)NCc1cccc(OCc2ccc(Cl)cc2)c1	0	0	-5	13	0	.	.
NC(Cc1ccc(C(F)(F)F)cc1)c1csc(NC(=O)Nc2ccccc2Cl)n1 (centres undefined)	1	-3	8	.	15*	19*	9
CCOC(=O)[C@]12CCC=C1N(Cc1cccc3ccccc13)C(=O)[C@H](CC(=O)N1CCSCC1)C2	-2	3	.	.	.	.	.
CSc1ccc(/C=C(/Sc2nnc(-c3ccccc3)o2)C(=O)O)cc1	-2	1	15	3	22*	1	4
Cc1ccccc1OCC(=O)N/N=C/C=C/c1ccccc1	1	-1	-5	-14	10*	3	8
CCC(C)NC(=O)c1c(N)n(/N=C/c2cccnc2)c2nc3ccccc3nc12 (centres undefined)	0	1	10	-2	13*	28*	6
Cc1nnnn1/C(=C\c1ccccc1)C(=O)OCC(=O)Nc1ccc(Cl)cc1F	-2	-13	-26	-4	37*	24*	4
COc1cccc(-c2cc(C(=O)Nc3ccc4c(c3)OCO4)no2)c1	2	0	-7	5	16*	3	10
CCCC(=O)Oc1ccccc1C1SCc2cc(C)c(C)cc2CS1	3	-1	10	0	16*	5	4
COc1ccc(-c2cc(C(=O)N(C)CC(=O)Nc3ccccc3Br)c3ccccc3n2)cc1OC	-1	1	11	-11	-3	.	.
N#CC(=Cc1ccccn1)c1nc(-c2ccc(Cl)cc2)cs1	0	-1	1	.	17*	3	3
COc1ccc(O)c(-c2cc(C(F)(F)C(F)F)nc(-c3ccccc3)n2)c1	-2	2	-2	5	14*	17*	1
COCc1[nH]nc2c1C(c1ccc(C)cc1)N(Cc1ccccc1)C2=O (centres undefined)	.	0	.	.	.	.	.
O=C(CSc1ccc(F)cc1)Nc1ccc(C2SCCS2)cc1	7	4	11	-2	10*	0	2
COc1ccc(NC(=O)Nc2cccc(Cl)c2Cl)c(OC)n1	22	4	4	0	23*	5	6
Cn1nc(CC(=O)NCc2ccc(C(F)(F)F)cc2)c2ccccc2c1=O	45	-4	2	-5	0	.	.
Cc1nc2c(-c3ccc(F)cc3)c(C)nn2c(C)c1CCC(=O)Nc1ccccc1F	3	-1	2	1	13*	-2	4
COC(=O)[C@]12C[C@H](CC(=O)N3CCSCC3)C(=O)N(Cc3ccco3)C1=C[C@H](C(C)C)O[C@@H]2C1CC1	.	1	.	.	.	.	.
COc1cccc(CN(Cc2ccccc2F)S(=O)(=O)c2ccc(S(=O)(=O)NCc3ccccc3)cc2)c1	16	0	-1	15	22*	8	9
O=C(CSc1nnc(Cc2cccs2)n1-c1ccccc1)Nc1ccccc1-c1ccccc1	.	-4	.	.	.	.	.
SMILES	MPTP block	SMARCA2 activ	MC4R antagonist	ATG4B inh	MC4R barr agon	MC4R barr ag	MOR-DOR barr ag
Cc1cccc(-c2cccc3c4c([nH]c23)[C@@H]2C[C@H](N(C)C(=O)c3ccco3)[C@H]([C@H](C)O)CN2CC4)c1	.	1	.	.	.	.	.
Clc1ccc(-c2ccn[nH]2)cc1	-1	-2	-1	-7	-3	.	.
Cc1ccc(NC(=O)/C(C#N)=C/c2ccc(C)s2)c(C)c1	2	-1	10	-2	18*	1	4
COc1ccc(/C=N/n2c(C)nc3ccccc3c2=O)cc1	1	1	4	-4	1	.	.
CC(C)CCNc1ncnc2c1nnn2Cc1ccccc1Cl	2	0	1	3	18*	4	5
C=CCSc1nc2c(c(=O)[nH]c(=O)n2C)n1Cc1ccc(C)cc1	0	-2	-42	-3	14*	1	6
O=C(COC(=O)c1c(F)cccc1Cl)NC1CCCCC1	0	3	8	2	0	.	.
CC(C)(C)c1cc(NCc2ccccn2)n2ncc(-c3ccc(Cl)cc3)c2n1	-3	-6	13	-9	1	.	.
CC(C)(C)OC(=O)NCc1cc(F)ccc1/C=C/S(=O)(=O)NCc1ccc(F)cc1	.	-2	.	.	.	.	.
Cc1ccc(OCc2nnc(SCC(=O)Nc3sc(C)c(C)c3C#N)n2C)cc1	2	-3	-1	-15	18*	2	5
Cc1cc(C)cc(OCC(=O)Nc2nc(-c3ccccn3)cs2)c1	0	0	-9	-6	12*	3	3
COC(=O)c1ccc(C(=O)Nc2nc3cc(N)c(C)cc3s2)cc1	4	0	-1	-5	11*	0	2
COc1ccc(CNS(=O)(=O)c2ccc(-n3cccn3)cc2)cc1	-1	-2	12	-4	0	.	.
Cc1nc2ccc(S(=O)(=O)NCC(=O)NCc3ccccc3Cl)cc2s1	.	-2	.	.	.	.	.
c1ccc(COC2CCCN(Cc3nc(Cc4ccccc4)no3)C2)cc1 (centres undefined)	-1	2	5	-3	9.9*	1	4
Cc1ccc(C(=O)Nc2ccc(N3CCOCC3)c3nonc23)cc1[N+](=O)[O-]	0	-2	-11	-2	11*	-1	3
C#CCn1c(O)c(N=NC(=O)CNC(=O)/C=C/c2ccccc2)c2ccccc21	-1	-1	2	6	-2	.	.
N#Cc1c2ccc(OCC(=O)NCc3ccco3)cc2n2ccccc12	-1	1	12	2	14*	3	5
